Series [1] concerns Splenocyte. In words: Antiinflammatory activity in splenocytes (unknown origin) assessed as decrease in MCP1 release at 15 uM after 48 hrs by flow cytometric analysis. Type of series: functional, cell-based. (In flow cytometry, cells or beads pass a laser one at a time.)
Series [2] relates to Leishmania infantum. In words: Antileishmanial activity against Leishmania infantum MHOM/BR/1972/LD amastigote forms infected in BALB/c mouse peritoneal macrophages assessed as reduction in parasite viability after 120 hrs by giemsa staining based light microscopy. It counts as functional. The procedure, abridged:
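BALB/c peritoneal macrophages seeded at 1×10^5/well for 24 h, then infected with hamster spleen-derived amastigotes (1:10 macrophage:amastigote, 24 h, 37 °C, 5% CO2). Compound exposure for 120 h, highest 100 μM. Cells MeOH-fixed and Giemsa-stained; infected macrophages counted out of 400 cells. IC50 from sigmoidal dose-response; at least two independent assays.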

A short description of series [3]: Cytotoxicity against mouse NCTC-929 cells assessed as decrease in cell viability after 48 hrs by MTT assay. It counts as toxicity. The procedure, abridged:
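NCTC clone 929 murine cells seeded at 6×10^4/well. Compound up to 150 μM for 48 h at 37 °C, 5% CO2. Viability read by MTT. CC50 from sigmoidal dose-response; mean of at least two independent experiments.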
Background: Tetrazolium dyes change colour on reduction, which living cells bring about.

Another series has as its system Trypanosoma cruzi. In words: Antitrypanosomal activity against Trypanosoma cruzi Y trypomastigote forms infected in monkey LLC-MK2 cells assessed as reduction in parasite viability after 24 hrs by resazurin assay. It counts as functional, cell-based. The settings on record: LLC-MK2, 24 h. An outline of the steps:
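Y-strain trypomastigotes from LLC-MK2 cultures seeded at 1×10^6/well in RPMI-1640. Compounds up to 150 μM, 24 h at 37 °C, 5% CO2. Viability by resazurin (0.011% in PBS), read at 570 nm against drug-free and cell-free wells; 0.5% DMSO control. IC50 by sigmoidal dose-response curve fitting.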

The subject of series [4] is Peritoneal macrophage. Briefly: Antiinflammatory activity in BALB/c mouse peritoneal macrophages infected with Leishmania infantum MHOM/BR/1972/LD amastigote form cocultivated with splenocytes assessed as decrease in INF-gamma release at 15 uM after 48 hrs by flow cytometric analysis. Type of series: functional. An outline of the steps:
(§1)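 Peritoneal macrophages from BALB/c mice seeded at 1.5×10^5 cells/well; after 24 h, infected where applicable with L. infantum spleen-derived amastigotes at 1:10 (macrophage:amastigote). After 24 h, cocultured where applicable with splenocytes at 6:1. Compound added for 48 h. Supernatant cytokines quantified with an inflammatory cytometric bead array by flow cytometry. Sham-treated infected macrophages served as reference.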

A short description of series [5]: Selectivity index, ratio of CC50 for mouse NCTC-929 cells to IC50 for Trypanosoma cruzi Y trypomastigote form infected in monkey LLC-MK2 cells. Type of series: functional.
Series [6] relates to Leishmania infantum. In words: Induction of ROS generation in Leishmania infantum MHOM/BR/1972/LD promastigote form at 34 uM incubated for […] by H2DCF-DA probe based fluorimetric assay relative to untreated control. Type of series: functional. The procedure, abridged:
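Promastigotes (2×10^6/well) washed in HBSS and exposed to compound for 60 min. H2DCFDA (5 μM) then added for 15 min. Fluorescence read at ex 485/em 520 nm. Sodium azide 10 mM as positive control; background, DMSO, untreated and cell-free controls included. Triplicates.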

Series [7] relates to Peritoneal macrophage. In words: Antiinflammatory activity in BALB/c mouse peritoneal macrophages co-cultivated with splenocytes assessed as decrease in INF-gamma release at 15 uM after 48 hrs by flow cytometric analysis. Type of series: functional. An outline of the steps:
as §1

The nature of series [8]: Selectivity index, ratio of CC50 for mouse NCTC-929 cells to IC50 for Leishmania infantum MHOM/BR/1972/LD amastigote forms infected in BALB/c mouse macrophages. Type of series: functional.
Series [9] has as its system Leishmania infantum. Briefly: Antileishmanial activity against Leishmania infantum MHOM/BR/1972/LD promastigote forms […] assessed as reduction in parasite viability after 48 hrs by MTT assay. Type of series: functional. The procedure, abridged:
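Late-growth-phase promastigotes (passage 5) seeded at 1×10^6/well in M-199. Compounds dissolved in DMSO, tested up to 100 μM, 48 h at 24 °C. Viability by MTT, OD 570 nm, against drug-free (100%) and cell-free blank wells; 0.5% DMSO control. IC50 from sigmoidal dose-response curves; ≥2 independent assays.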

For series [10], the system named is Leishmania infantum. Briefly: Induction of mitochondrial membrane potential loss in Leishmania infantum MHOM/BR/1972/LD promastigote form at 34 uM incubated for 60 mins by rhodamine-123 dye based fluorimetric assay. Type of series: functional. The procedure, abridged:
(§2)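 Promastigotes (2×10^6/mL) in HBSS-glucose exposed to compound for 60 min at 25 °C. Rhodamine-123 (0.3 μg/mL) then added, cells washed and resuspended in HBSS-Glc, and fluorescence read at ex 485/em 520 nm. Sodium azide 10 mM as positive control; background, DMSO and untreated controls included. Triplicates.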

For series [11], the system named is Leishmania infantum. In words: Induction of plasma membrane permeability in Leishmania infantum MHOM/BR/1972/LD promastigote form assessed as increase in fluorescence intensity at 34 uM measured every 20 mins for 60 mins by SYTOX green dye based fluorimetric assay relative to control. Type of series: functional. An outline of the steps: (§3)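 Late-growth-phase promastigotes (passage 7) washed in PBS, seeded at 2×10^6/well and loaded with 1 μM SYTOX Green for 15 min at 24 °C. Compound added; fluorescence (ex 485/em 520 nm) read every 20 min over 60 min. 0.1% Triton X-100 defined maximal permeabilization. Background, DMSO, untreated and cell-free controls included. Triplicates.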

In series [12] the test system is Peritoneal macrophage. In words: Antiinflammatory activity in BALB/c mouse peritoneal macrophages co-cultivated with splenocytes assessed as decrease in INF-gamma release at 30 uM after 48 hrs by flow cytometric analysis. It counts as functional. The procedure, abridged: as §1
In series [13] the test system is Leishmania infantum. Briefly: Induction of plasma membrane permeability in Leishmania infantum MHOM/BR/1972/LD promastigote form assessed as increase in fluorescence intensity at 57 uM measured every 20 mins for 60 mins by SYTOX green dye based fluorimetric assay relative to control. Type of series: functional. An outline of the steps: as §3
In series [14] the test system is Peritoneal macrophage. In words: Antiinflammatory activity in BALB/c mouse peritoneal macrophages infected with Leishmania infantum MHOM/BR/1972/LD amastigote form assessed as decrease in INF-gamma release at 30 uM after 48 hrs by flow cytometric analysis. Type of series: functional. The procedure, abridged:
as §1

In series [15] the test system is Peritoneal macrophage. Briefly: Antiinflammatory activity in BALB/c mouse peritoneal macrophages assessed as decrease in MCP-1 release at 30 uM after 48 hrs by flow cytometric analysis. It counts as functional. An outline of the steps:
as §1

Series [16] relates to Peritoneal macrophage. Briefly: Antiinflammatory activity in BALB/c mouse peritoneal macrophages infected with Leishmania infantum MHOM/BR/1972/LD amastigote form assessed as decrease in MCP-1 release at 30 uM after 48 hrs by flow cytometric analysis. Type of series: functional. An outline of the steps: as §1
Series [17] has as its system Peritoneal macrophage. Briefly: Antiinflammatory activity in BALB/c mouse peritoneal macrophages infected with Leishmania infantum MHOM/BR/1972/LD amastigote form cocultivated with splenocytes assessed as decrease in INF-gamma release at 30 uM after 48 hrs by flow cytometric analysis. Type of series: functional. The procedure, abridged: as §1
The test system of series [18] is Peritoneal macrophage. Briefly: Antiinflammatory activity in BALB/c mouse peritoneal macrophages co-cultivated with splenocytes assessed as decrease in MCP-1 release at 30 uM after 48 hrs by flow cytometric analysis. It counts as functional. An outline of the steps: as §1
Series [19] has as its system Peritoneal macrophage. Briefly: Antiinflammatory activity in BALB/c mouse peritoneal macrophages assessed as decrease in INF-gamma release at 30 uM after 48 hrs by flow cytometric analysis. Type of series: functional. An outline of the steps:
as §1

Series [20] relates to Leishmania infantum. In words: Induction of ROS generation in Leishmania infantum MHOM/BR/1972/LD promastigote form at 57 uM incubated for […] by H2DCF-DA probe based fluorimetric assay relative to sodium azide. It counts as functional. The procedure, abridged: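 Promastigotes (2 × 10^6/well) washed in HBSS and exposed to compound for 60 min, then loaded with 5 μM H2DCFDA for 15 min. Fluorescence read at ex 485/em 520 nm. Sodium azide (10 mM) served as positive control. Controls were compound background fluorescence, DMSO, untreated promastigotes and cell-free medium. Run in triplicate.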

Series [21] has as its system Leishmania infantum. In words: Induction of mitochondrial membrane potential loss in Leishmania infantum MHOM/BR/1972/LD promastigote form at 57 uM incubated for 60 mins by rhodamine-123 dye based fluorimetric assay. It counts as functional. An outline of the steps: as §2
Series [22] deals with Splenocyte. In words: Antiinflammatory activity in splenocytes (unknown origin) assessed as decrease in MCP1 release at 30 uM after 48 hrs by flow cytometric analysis. It counts as functional, cell-based.
For series [23], the system named is Peritoneal macrophage. Briefly: Antiinflammatory activity in BALB/c mouse peritoneal macrophages infected with Leishmania infantum MHOM/BR/1972/LD amastigote form cocultivated with splenocytes assessed as decrease in MCP-1 release at 30 uM after 48 hrs by flow cytometric analysis. It counts as functional. The procedure, abridged: as §1

Active and inactive are the calls of the source. The calls are words filed in the database; no cut-off is given here.

On to `F[B-](F)(F)F.c1ccc([C@@H]2C[C@@H]3CC[C@@H]4C[C@H](c5ccccc5)NC(=[NH+]2)N43)cc1`, for which the result with Splenocyte [1], in the series on Peritoneal macrophage [4] and in the series with Peritoneal macrophage [7] was Active. Also, the IC50 in the series on Leishmania infantum [2] was found to be 2 µM; in the series with Trypanosoma cruzi, 9 µM; in the series with Leishmania infantum [9] it was 34 µM. In addition, in [3], the CC50 at 48 h came out at 45 µM. Further, the “Ratio CC50/IC50” value in series [5] came to 5; in [8], 20. For the same molecule, the Activity is 60% in the series on Leishmania infantum [6], 70% in the series on Leishmania infantum [10] and 10% in the series with Leishmania infantum [11].
Take `C[C@@H]1C[C@@H]2CC[C@@H]3C[C@H](CCCCOCc4ccccc4)NC(=[NH+]1)N32.F[B-](F)(F)F`: the IC50 in the series on Leishmania infantum [2] is 5 µM; in the series on Trypanosoma cruzi, 41 µM; in the series on Leishmania infantum [9], 57 µM. For the same molecule, the CC50 at 48 h in [3] is 138 µM. Further, the outcome in the series on Peritoneal macrophage [12], in the series with Peritoneal macrophage [14], with Peritoneal macrophage [15], in the series with Peritoneal macrophage [16], in the series on Peritoneal macrophage [17] and in the series with Peritoneal macrophage [18] was Active. For the same molecule, the outcome in the series on Peritoneal macrophage [19], with Splenocyte [22] and in the series with Peritoneal macrophage [23] was Active. Moreover, the values for the Activity with Leishmania infantum [13] and in the series with Leishmania infantum [21] were 25% and 70%, respectively. Moreover, the entries for the “Ratio CC50/IC50” value in series [5] and in [8] were 3 and 25, respectively. In addition, the “fold change (FC)” value in the series on Leishmania infantum [20] was found to be 3.

Usually IC50 stands for the midpoint of a concentration-inhibition curve. As a reminder, the CC50 is the concentration at which the toxic effect on the cells reaches its halfway point.

The record behind these values is ChEMBL document CHEMBL3868592, “Analogues of Marine Guanidine Alkaloids Are in Vitro Effective against Trypanosoma cruzi and Selectively Eliminate Leishmania (L.) infantum Intracellular Amastigotes” (J Nat Prod, 2016).
